Sampled rows, rich in hits. Any-hit rate of the full collection: about 1%.
PME-1 primary: PME-1 (human) inhibition. 320,000 compounds, 0.53% hits. Q9Y570. inhibition, % at 5.9 µM. recombinant PME-1, FP-Rh probe fluorescence polarization;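 active = inhibition above the campaign mean of all compounds plus 3 SD, cut at about 26% in these data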;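 note: competitive labeling of PME-1 active site by serine hydrolase directed probe; 0% = PME-1 with DMSO and 100% = wells lacking PME-1 enzyme; inhibitors block probe labeling so polarization falls and inhibition rises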
Target sequence (Q9Y570 whole entry, looked up): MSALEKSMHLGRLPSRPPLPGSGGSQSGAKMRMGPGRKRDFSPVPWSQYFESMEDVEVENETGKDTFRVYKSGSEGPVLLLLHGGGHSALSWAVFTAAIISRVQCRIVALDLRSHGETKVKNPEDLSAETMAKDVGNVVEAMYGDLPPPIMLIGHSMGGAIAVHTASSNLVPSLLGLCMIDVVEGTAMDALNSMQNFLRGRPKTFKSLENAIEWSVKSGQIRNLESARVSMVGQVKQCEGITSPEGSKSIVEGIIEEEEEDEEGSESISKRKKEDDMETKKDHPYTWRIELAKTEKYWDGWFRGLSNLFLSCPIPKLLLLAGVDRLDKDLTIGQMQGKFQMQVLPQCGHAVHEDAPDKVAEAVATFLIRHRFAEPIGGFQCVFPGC
procasp7 counter: counter-screen: procaspase-7 (human) activation; recombinant procaspase-7, Ac-DEVD-pNA absorbance 405 nm; D23A/D198A/D206A triple mutant, cannot self-cleave; scale: DMSO 0, 5 µM enzyme 100; activation, % at 8.5 µM; 330,000 compounds, 0.093% hits; AID 463210;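 active = percent activation above the screen-wide mean plus 3 SD, cut at about 25% in these data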
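Material: Procaspase-7 triple mutant (PC-7 D3A) | Quantity: 2 µM procaspase-7 mutant as dispensed | Reagent: DEVD-pNA substrate | Times: 1 h preincubation, 2 h reaction | Technique: 405 nm absorbance of p-nitroaniline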
LYPLA2 counter: blocks human lysophospholipase 2, a PME1 counter-screen; O95372; recombinant LYPLA2, FP-Rh probe fluorescence polarization; inhibition, % at 5.9 µM; 320,000 compounds, 0.38% hits; AID 2177;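 active = inhibition above the screen-wide mean plus 3 SD, limit set per campaign, cut at about 26% in these data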;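 note: 0% = LYPLA2 with DMSO and 100% = wells lacking LYPLA2 enzyme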
Target sequence (O95372 whole entry, looked up): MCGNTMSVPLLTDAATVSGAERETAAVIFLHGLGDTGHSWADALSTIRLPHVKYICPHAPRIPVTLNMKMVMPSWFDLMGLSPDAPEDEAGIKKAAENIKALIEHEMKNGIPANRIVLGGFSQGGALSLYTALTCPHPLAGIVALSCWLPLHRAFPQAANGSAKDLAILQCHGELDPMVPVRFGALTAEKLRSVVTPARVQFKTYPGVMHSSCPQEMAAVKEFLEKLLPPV
LYPLA1 counter: LYPLA1 (human) inhibition in PME1 counter-screen; AID 2174; 320,000 compounds, 0.16% hits; recombinant LYPLA1, FP-Rh probe fluorescence polarization; O75608; inhibition, % at 5.9 µM;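 active = inhibition above the mean of all tested compounds plus 3 SD, set per campaign, cut at about 14% in these data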;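 note: inhibitors block serine hydrolase probe labeling of LYPLA1 so polarization falls; 0% = enzyme with DMSO and 100% = wells lacking LYPLA1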
proCasp3 act: activates human procaspase-3. P42574. recombinant procaspase-3 D3A, Ac-DEVD-pNA absorbance 405 nm. activation, % at 8.5 µM. 330,000 compounds, 0.11% hits;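 active = activation above the mean of all tested compounds plus 3 SD, cut at about 21% in these data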;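 note: 0% = DMSO alone and 100% = DMSO wells spiked with extra 5 µM PC-3 D3A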
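Assay system: Autoprocessing-dead procaspase-3 D3A mutant enzyme; also added: Ac-DEVD-pNA; doses: one concentration, 8.5 µM nominal, 0.8% DMSO; times: 1 h compound preincubation, 2 h substrate hydrolysis at 25 °C; technique: 405 nm absorbance of p-nitroaniline, reads at 0 and 120 min; measure: % activation between DMSO and enzyme-spiked controls; repeats: single replicate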
Fam108B inh: Fam108B inhibition, counter-screen for RBBP9 inhibitors; recombinant Fam108B, FP-Rh probe fluorescence polarization; inhibition, % at 9.51 µM; 300,000 compounds, 0.33% hits; AID 1947;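 active = inhibition above the screen mean inhibition plus 3 SD, computed separately per campaign, cut at about 18% in these data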;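 note: inhibitors lower polarization as less probe binds the enzyme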
LYPLA2 confirm: counter-screen for PME1 inhibitors: confirmation of human LYPLA2 inhibitors; shares compounds with LYPLA2 counter; recombinant LYPLA2, FP-Rh probe fluorescence polarization; inhibition, % at 5.9 µM; 1,100 compounds, 72% hits;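 active = mean inhibition across replicates above the hit cutoff set in the primary screen, cut at about 26% in these data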;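 note: blocked labeling of the enzyme by serine hydrolase FP-Rh probe lowers polarization; 0% = enzyme with DMSO and 100% = wells lacking LYPLA2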
LYPLA2 gel ABPP: inhibitors of human LYPLA2; shares compounds with LYPLA2 counter; rhLYPLA2 in mouse brain proteome, gel ABPP FP-Rh; inhibition, % at 20 µM; 150 compounds, 30% hits; AID 652029;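 active = inhibition of LYPLA2 enzyme probe labeling above about 50%, limit read from the data; inactive = inhibition below that limit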;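 note: loss of FP-Rh probe labeling of the LYPLA2 gel band measured as band density; 0% = DMSO only control band and 100% = blank gel background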
* marks the source's active call; other numbers are inactive results; nt = no result shown.

SMILES	PME-1 primary	procasp7 counter	LYPLA2 counter	LYPLA1 counter	proCasp3 act	Fam108B inh	LYPLA2 confirm	others
CCCOc1ccc(-c2c(=O)n(OCC(=O)OCC)c3ccccc3[n+]2[O-])cc1	-6	-5	27*	1	11	3	72*
O=C(O)CC(NC(=O)COc1ccccc1)c1cccc([N+](=O)[O-])c1 (stereo not given)	0	0	-1	1	1	-2	nt
CCC(=O)NC(=S)Nc1ccc(N2CCN(C(=O)c3ccc(Cl)cc3)CC2)cc1	8	-8	29*	2	-3	4	36*
CC(C)(C)c1ccc(C(=O)N2CCC(NC(=O)c3ccccc3)CC2)cc1	-3	-4	39*	-2	7	1	37*
Cc1ccc(NC(=O)COC(=O)CCC2CCCC2)c(Br)c1	1	1	-2	0	4	nt	nt
CNNC(=S)Nc1cccc(C(F)(F)F)c1	-1	-6	2	1	2	-1	nt
COc1cccc(C(=O)NC(=S)N2CCN(c3ccc(C(F)(F)F)cc3[N+](=O)[O-])CC2)c1	5	3	65*	3	0	-2	52*	LYPLA2 gel ABPP=13
N#Cc1cnn2c3c(cnc12)C(=O)N1CCc2ccccc2C1C3 (stereo not given)	0	-7	42*	10	2	0	44*
Cc1ccc(C(=O)Nc2ccc(N3CCN(C(=O)c4ccco4)CC3)cc2)c(Cl)c1	1	7	42*	9	5	-1	31*
CCOC(=O)/C(=C\C=C\N1CCOCC1)C(C)=O	-3	0	2	-4	6	-5	nt
COc1ccccc1C(=O)NC(=O)COC(=O)c1ccc(Cl)nc1	6	3	1	-1	-9	3	nt
CCOc1ccc(NC(=O)CN(C)C(=O)CC(NC(=O)c2ccccc2)c2ccccc2)cc1OCC (stereo not given)	6	10	0	5	-1	-4	nt
CCOP(=O)(OCC)c1nc(-c2cccc3ccccc23)oc1NCc1ccccc1	11	20	7	1	19	5	nt
COc1ccc2cc(C(C)C(=O)NC3CCC(O)CC3)ccc2c1 (stereo not given)	0	4	-11	-1	3	-2	nt
O=C(Nc1cccc2ncccc12)c1ccc(Br)c([N+](=O)[O-])c1	-3	6	33*	-3	2	1	47*
O=C(CSc1nnc(-c2ccco2)o1)N1CCOCC1	-5	-3	2	2	-1	1	nt
O=C(c1ccco1)N1CCN(C(=S)Nc2cccc([N+](=O)[O-])c2)CC1	-4	1	50*	-2	-9	-3	62*	LYPLA2 gel ABPP=36
Nc1ccc(O)c(C(=O)O)c1	-3	-7	5	7	-1	9	nt
COCCn1c(C)cc(/C=N/NC(=O)c2cc3ccccc3cc2O)c1C	9	-2	4	-13	12	nt	nt
CCN(c1ccccc1)S(=O)(=O)c1ccc(OC)c(NC(=O)Cc2ccc(F)cc2)c1	0	-3	-12	-11	-1	nt	nt
O=S(=O)(c1ccc(NC(=S)N2CCN(c3ccccc3F)CC2)cc1)N1CCOCC1	5	-6	38*	0	1	1	30*
Cc1ccc(C(=O)Nc2ccc(N3CCN(C(=O)c4cccs4)CC3)cc2)c(Cl)c1	-2	11	47*	5	0	3	46*
O=C(NCc1ccc(Cl)cc1)NCC(F)(F)F	2	0	33*	1	-3	-2	-3
O=C1CN(S(=O)(=O)c2ccccc2)CCN1	nt	1	nt	nt	3	nt	nt
O=C(c1cccc(Br)c1)N1CCN(c2cnn(-c3ccccc3)c(=O)c2Cl)CC1	4	6	28*	6	-1	2	15
SMILES	PME-1 primary	procasp7 counter	LYPLA2 counter	LYPLA1 counter	proCasp3 act	Fam108B inh	LYPLA2 confirm	others
Cc1ncc([N+](=O)[O-])n1CC(=O)Nc1ccccc1F	1	8	28*	-1	-7	16	27*
O=C(Nc1ccc2c(c1)nc1n2CCN(Cc2ccccc2)C1)c1cccs1	1	-5	-3	-10	6	-2	nt
Cn1c(-c2ccc(F)cc2)cnc1NCc1cc2c(cc1[N+](=O)[O-])OCO2	2	0	42*	3	1	0	44*
COc1ccccc1CNC(=O)CN(C)S(=O)(=O)c1ccc2c(c1)c(=O)n(C)c(=O)n2C	6	6	6	3	-1	1	nt
COc1ccc(NC(=O)Nc2nnc(N3CCC(C)CC3)s2)cc1OC	20	-5	-2	1	2	2	nt
O=C(Nc1ccc(N2CCN(C(=O)c3ccc(Cl)cc3)CC2)cc1)c1cccnc1	-1	5	48*	5	5	0	41*
COc1ccc(C(=O)NC(=S)NCc2cccnc2)cc1[N+](=O)[O-]	-6	0	35*	12	-3	2	24
Cn1c(-c2ccc(Cl)cc2)cnc1NCc1cc2c(cc1[N+](=O)[O-])OCO2	9	3	51*	0	3	2	49*
COc1cc2c(cc1OC)C(COc1ccc(C(C)C)cc1)NCC2 (stereo not given)	-1	11	2	-3	2	-4	nt
C#CCOCCOCCOCCNc1nc(N2CCN(C(=O)CCCCCCCCCCNC(=O)[C@H]([C@@H](C)CC)n3cc(CCCCCN)nn3)CC2)nc(N2CCN(C(=O)CCCCCCCCCCNC(=O)[C@H]([C@@H](C)CC)n3cc(CCCCN=C(N)N)nn3)CC2)n1	-16	-3	57*	11	-4	-7	56*
Cc1ccc(C(=O)N2CCN(c3ccc(NC(=O)c4cccnc4Cl)cc3)CC2)cc1	-1	-7	49*	5	-8	1	57*	LYPLA2 gel ABPP=38
CCCC(=O)Nc1ccc(N2CCN(C(=O)c3cc4ccccc4o3)CC2)cc1	2	6	45*	10	7	0	50*
O=C(Nc1ccc(N2CCN(C(=O)c3ccco3)CC2)cc1)c1ccccc1Br	-7	0	34*	6	1	0	30*
CCn1c(N)c(C(=O)NCC2CCCO2)sc1=S (stereo not given)	1	-18	-6	-1	-14	1	nt
CC1(C)NC(C)(C)C(O)(C(N)=O)C1=O (stereo not given)	5	4	27*	2	6	1	18
